An excerpt weighted towards active compounds, which were near 1.6% of everything screened.
Tn7 DDE FP: inhibitors of Tn7 peptide binding to fibrin DD(E), primary screen, biochemical, fluorescence polarization, human fibrin, Tn7 probe. inhibition, % at 8.3 µM. AID 720508, 2013. 370,000 compounds, 0.13% hits. FP displacement of FITC-Tn7 peptide from fibrin DD(E); 0% = median of compound wells per plate;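 active = inhibition above the mean of compounds falling within the control limits plus 3 SD of them, cut at about 14% in these data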;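 note: 0% = plate median of compound wells and 100% = 10 µM Aha-Tn7 peptide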
Target sequence (P02675 whole entry, looked up): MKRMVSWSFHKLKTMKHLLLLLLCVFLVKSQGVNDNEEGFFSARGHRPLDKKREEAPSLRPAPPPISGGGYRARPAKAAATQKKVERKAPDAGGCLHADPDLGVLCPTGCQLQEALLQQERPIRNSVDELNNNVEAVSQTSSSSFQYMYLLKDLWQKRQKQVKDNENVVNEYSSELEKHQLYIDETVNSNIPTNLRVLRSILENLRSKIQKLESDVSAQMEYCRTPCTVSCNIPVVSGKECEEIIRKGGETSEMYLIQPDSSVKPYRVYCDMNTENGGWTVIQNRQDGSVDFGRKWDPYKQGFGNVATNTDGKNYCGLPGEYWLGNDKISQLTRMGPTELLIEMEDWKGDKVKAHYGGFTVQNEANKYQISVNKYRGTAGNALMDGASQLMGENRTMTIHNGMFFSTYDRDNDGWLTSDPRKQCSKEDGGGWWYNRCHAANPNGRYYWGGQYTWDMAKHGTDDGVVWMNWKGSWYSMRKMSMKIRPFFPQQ
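Assay system: human fibrin DD(E) protein / Input: 2 µM fibrin DD(E) / Benchmarks: high control of 10 µM Aha-Tn7 peptide / Measured by: fluorescence polarization of the labelled Tn7 tracer / Medium: Tris buffer with calcium and detergent, pH 7.8 / Timing: 10 min compound pre-incubation, 3 h probe incubation at room temperature / Repeats: one replicate per compound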
MT1-MMP act inh: blockers of MT1-MMP proenzyme processing, primary screen, HT1080 RFP-PRO-GFP cells, GFP/RFP fluorescence. Matrix metalloproteinase-14 (Homo sapiens), P50281. GFP/RFP ratio fluorescence, overnight; percent of plate control window, DMSO zero. GFP/RFP ratio change, % at 20 µM. 360,000 compounds, 0.061% hits. AID 651647, 2012;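 active = GFP/RFP ratio change of at least 30% with cell ATP level not reduced by more than half and red fluorescence within 50% of control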
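Assay system: HT1080 RFP-PRO-GFP cells. Benchmarks: DMSO vehicle wells and RFP-L50D-GFP reporter cell wells. Times: overnight cell settling, then overnight compound exposure, 37 °C, 5% CO2. Compound: 20 µM single dose, 1% DMSO. Read-out basis: GFP/RFP fluorescence ratio.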
ADAM10 inh: human ADAM10 inhibitors, primary screen, biochemical, QFRET, HTS | recombinant ADAM10, EDANS/DABCYL FRET peptide cleavage, 3 h | AID 720582, 2013 | inhibition, % at 7 µM | Disintegrin and metalloproteinase domain-containing protein 10 (Homo sapiens), O14672 | 370,000 compounds, 0.62% hits;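 active = inhibition above a per-campaign cutoff equal to the mean of compounds falling between control-based bounds plus 3 SD, cut at about 20% in these data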;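 note: 0% = DMSO wells while the 100% control is not disclosed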
DDE Tn6 FP inh: inhibitors of Tn6 peptide binding to fibrin DD(E), primary screen, biochemical, fluorescence polarization, human fibrin, Tn6 probe | Fibrin DD(E) TRITC-Tn6 fluorescence polarization displacement | inhibition, % at 8.3 µM | AID 720509, 2013 | 370,000 compounds, 0.21% hits;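 active = inhibition above a per-campaign cutoff: mean of compounds within control limits plus 3 SD, cut at about 15% in these data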;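 note: 0% = median of all compound wells on the plate and 100% = blocking peptide control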
ADAM17 inh: ADAM17 inhibitors, primary screen, biochemical, QFRET; 370,000 compounds, 0.83% hits; AID 720648, 2013; inhibition, % at 6.95 µM; recombinant ADAM17, EDANS/DABCYL FRET peptide cleavage; Disintegrin and metalloproteinase domain-containing protein 17 (Homo sapiens), P78536;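 active = inhibition above the mean of compounds lying between control limits plus 3 SD, set per campaign, cut at about 8.5% in these data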;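 note: 0% = DMSO-only wells as the low control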
ADAM10 confirm: human ADAM10 inhibitors, confirmation, biochemical, QFRET, triplicate; shares compounds with ADAM10 inh; ADAM10 QFRET peptide cleavage, EDANS fluorescence; 2,100 compounds, 1% hits; inhibition, % at 6.95 µM;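 active = inhibition above about 20% chosen separately for each screening run, limit read from the data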;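 note: 0% = DMSO wells and 100% = marimastat wells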
ADAM17 ctr: ADAM17 inhibitors, counter-screen for ADAM10 exosite inhibitor project, biochemical, QFRET, high throughput. shares compounds with ADAM10 inh. 2,100 compounds, 0.5% hits. ADAM17 QFRET peptide cleavage, EDANS fluorescence. AID 743214, 2013. inhibition, % at 6.95 µM;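 active = mean triplicate inhibition above the solvent-only control wells' mean plus 3 SD, cut at about 12% in these data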;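 note: 0% = DMSO wells and 100% = marimastat wells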
The depositor's hits bear a star; / = no result given.

SMILES | Tn7 DDE FP | MT1-MMP act inh | ADAM10 inh | DDE Tn6 FP inh | ADAM17 inh | ADAM10 confirm | ADAM17 ctr
O=C(CNC(=O)OCc1ccccc1)NC1(C(=O)O)CCCC1 | -0.8 | -6.6 | -4.7 | -0.9 | -1.4 | / | /
COc1ccc(N2CCN(C(=S)Nc3ccc(C)cc3C)CC2)cc1 | 0.9 | -2.0 | 20.5* | 4.1 | 4.5 | 0.4 | -0.1
COC(=O)C1CN(CC(C)C)CCS(=O)(=O)N1Cc1ccc(C(F)(F)F)cc1 (configuration not stated) | -2.9 | / | 3.1 | 4.8 | 4.0 | / | /
CC(=O)N1CCN(C(=O)C(Cc2ccccc2)NC(=O)c2ccccc2)CC1 (configuration not stated) | 6.1 | -2.8 | -9.7 | -5.2 | -1.9 | / | /
COCCNC(=S)N(C)[C@H]1C[C@H]2c3[nH]c4c(-c5ccc6c(c5)OCO6)cccc4c3CCN2C(=O)[C@H]1[C@H](C)O | 4.0 | / | -15.4 | 1.1 | -0.5 | / | /
C=CCC[C@H](Cc1ccc(F)cc1)C(=O)OC[C@@H](Cc1c[nH]c2ccccc12)NC(=O)[C@H](CC=C)CC(=O)NCCO | 1.2 | 0.1 | 20.7* | 5.7 | 7.0 | 3.8 | 0.4
CCC(=C(c1ccc(OC)cc1)c1ccc(OC)cc1)c1cn(CC(O)CN2CCN(C)CC2)c2ccccc12 (configuration not stated) | 1.3 | -4.7 | 25.3* | -6.3 | 1.1 | 4.9 | 2.5
Cc1cccc(-c2nn(-c3ccccc3)cc2C(=O)Nc2cccc(S(=O)(=O)NC3=NCCC3)c2)c1 | -11.5 | 2.7 | 11.9 | -7.2 | 3.2 | / | /
C=CCn1c(COc2ccccc2)nnc1SCC(=O)Nc1ccc(Oc2ccccc2)cc1 | -8.5 | / | 20.9* | 2.2 | 6.1 | 2.9 | 0.5
COC(=O)C1=C(C)N(Cc2ccccc2C(F)(F)F)C(=NCc2ccc3c(c2)OCO3)NC1c1cccc(Cl)c1 (configuration not stated) | -2.8 | / | -3.9 | -7.2 | 1.5 | / | /
Cc1ccc(NC(=O)c2cccc(S(=O)(=O)N(C)c3ccccc3)c2)cc1S(=O)(=O)N1CCOCC1 | 0.6 | -6.0 | 20.5* | -3.4 | 8.3 | 3.9 | 1.0
CC(C)(C)OC(=O)CNC(=O)c1[nH]cnc1C(=O)N[C@@H](CCCCNC(=O)OC(C)(C)C)C(=O)OC(C)(C)C | 6.5 | -6.9 | 22.8* | -0.4 | 1.2 | 0.1 | 0.2
CC(C)(C)c1cc(CP(=O)(c2ccccc2)c2ccccc2)cc(C(C)(C)C)c1O | -3.5 | -15.2 | 24.5* | -3.9 | 5.2 | 2.1 | 1.1
COc1cccc(/C=C2/Sc3ccc(C(=O)NC4CC4)cc3NC2=O)c1 | -5.6 | / | -6.3 | 3.9 | -2.8 | / | /
Cc1ccc(NC(=O)Nc2ccc3c(c2)[C@]2(CC(=O)N(CC(C)C)C2c2ccccc2)C(=O)N3C)cc1Cl (some centres not stated) | -7.6 | / | 21.7* | -13.4 | 9.5* | 7.4 | 2.4
C/C(=N\OCC(=O)Nc1ccc(OC(F)(F)F)cc1)c1ccc2c(c1)OCCO2 | 3.1 | -2.5 | 19.9* | -5.1 | 7.4 | 8.2 | 2.2
COCCN1C(=O)N(c2cccc(C)c2)C(=O)C1CC(=O)Nc1ccc(OC)cc1 (configuration not stated) | 10.5 | 0.1 | 20.1* | -5.2 | -2.2 | 0.2 | -0.2
Cc1cc(C)nc(N/N=C/c2ccccc2OCc2ccc([N+](=O)[O-])cc2)n1 | -6.4 | 3.9 | 27.6* | -0.4 | 1.1 | 1.6 | 0.6
C[C@H]1[C@@H](OC(=O)Nc2ccccc2F)CC[C@@]23CCCN2C(=O)CCC[C@@H]13 | 4.3 | / | -0.8 | -4.5 | -2.1 | / | /
O=C(CCc1ccc(S(=O)(=O)NCCc2ccccc2)cc1)N1CCN(Cc2ccc3c(c2)OCO3)CC1 | 0.1 | 1.7 | 21.2* | -0.1 | 3.9 | 6.0 | 2.1
O=C1CCc2cc(S(=O)(=O)N3CCN(Cc4cccc5c4OCO5)CC3)ccc2N1 | -3.4 | / | -4.5 | 3.3 | -1.5 | / | /
